The source made the active and inactive calls. No cut-off for these calls is given here.
Key:
[1] = Inhibition of Mycobacterium tuberculosis PTPB expressed in Escherichia coli BL21/DE3 cells using pNPP as substrate after 5 mins by spectrophotometry
BL21-DE3 [2] = test: Potency index, ratio of SPAA IC50 to compound IC50 for Mycobacterium tuberculosis PTPB expressed in Escherichia coli BL21/DE3 cells
BL21-DE3 [3] = test: Inhibition of Mycobacterium tuberculosis PTPB expressed in Escherichia coli BL21/DE3 cells using pNPP as substrate at 200 uM after 5 mins by spectrophotometry
Procedure, shortened: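 Single-point screen: the test compound is present at 200 μM in the assay (a compound concentration, not a substrate level). The read-out is phosphatase-catalysed hydrolysis of para-nitrophenyl phosphate.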

Row | SMILES | IC50 [1] | Ratio IC50 (BL21-DE3 [2]) | inhibition (BL21-DE3 [3])
1 | O=C(Nc1cccc2ccccc12)C(c1ccccc1)S(=O)(=O)O (racemic) | 0.72 µM | – | –
2 | O=C(NC1CC1)C(c1ccccc1)S(=O)(=O)O (racemic) | 5.6 µM | 32 | –
3 | NC(=O)c1ccncc1 | – | – | inactive

Source: ChEMBL document CHEMBL3769383, “Cefsulodin Inspired Potent and Selective Inhibitors of mPTPB, a Virulent Phosphatase from Mycobacterium tuberculosis” (ACS Med Chem Lett, 2015)
